Measured values as given in the RNAGym collection of RNA variant scans (doi:10.1126/science.aae0568).
Variants at the floor of the assay were thinned out.

B1: tRNA (parent)
chain: GUUCCGUUGGCGUAAUGGUAACGCGUCUCCCUCCUAAGGAGAAGACUGCGGGUUCGAGUCCCGUACGGAACG

Variants of: B1
Assay: yeast fitness relative to wild type (ratio to wild type); higher = fitter; tRNA-Arg(CCU), competitive growth, 37 C, YPD
Procedure, shortened: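 A pool of Saccharomyces cerevisiae strains, each with a tRNA-Arg(CCU) gene variant at the native genomic locus, was competed in YPD at 37°C for 24 hours across six parallel replicates. The variants had been chemically synthesised at a 3% per-site mutation rate over 69 sites, and gene amplicons before and after competition were read by 100-nucleotide paired-end sequencing. Darwinian fitness relative to wild type rested on changes in genotype frequencies. Genotypes required ≥ 100 starting reads, and estimates < 0.5 were set to 0.5.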

Row | Variant | yeast fitness
1 | A43G U53C C55U C62U | ≤ 0.5
2 | A43C C49A C66A | ≤ 0.5
3 | A43U C46A A65C A70U | ≤ 0.5
4 | A43C U47C | 1.07
5 | A43C G68A | 0.922
6 | A43U C55A G68C A69U | ≤ 0.5
7 | A43U G52C C62A | ≤ 0.5
8 | A43G C61G C62U | ≤ 0.5
9 | A43U A45C | 0.837
10 | A43G C46G U53C G56C | ≤ 0.5
11 | A43G C66A | 0.791
12 | A43C C55U G67C | 0.556
13 | A43C C49U C62G | 0.561
14 | A43U G48C C60G | ≤ 0.5
15 | A43G G58A | 0.969
16 | A43U C60G C62G | ≤ 0.5
17 | A43U C60G C62U | 0.839
18 | A43G C46U A70G | 1.04
19 | A43C C60G G67A | ≤ 0.5
20 | A43G G52C U53C G63C | 0.604
21 | A43U C49A C66U A70U | 0.529
22 | A43G A57U G58A | 0.531
23 | A43C G51C | 0.587
24 | A43C G51A | 0.809

Row | Variant | yeast fitness
25 | A43C U53C C66U A70C | ≤ 0.5
26 | A43C G50C | 0.593
27 | A43C G50A | 0.803
28 | A43C C60G | 0.953
29 | A43C C60A | 0.591
30 | A43G C62U | 0.877
31 | A43G C62A | 0.72
32 | A43G C62G | 0.752
33 | A43U C61G C62U G68A A69C | ≤ 0.5
34 | A43C C49U C66U | 0.718
35 | A43U A69C A70C | 0.601
36 | A43U G67A A69U | 0.548
37 | A43U U54A A57C | 0.533
38 | A43G U47G C55G | 0.636
39 | A43U C62U G63A | 0.823
40 | A43G G52C | 0.643
41 | A43U A57U | 0.761
42 | A43U A57G | 1.01
43 | A43G C60U C62U | 0.536
44 | A43G G52A A69U A70C | ≤ 0.5
45 | A43C G50C A70U | 0.574
46 | A43U A45U A57C C66U | ≤ 0.5
47 | A43C G63A A65C | 0.701
48 | A43G A57U | 0.623

Row | Variant | yeast fitness
49 | A43U G48C C60G G63A | ≤ 0.5
50 | A43C G48C A57G | 0.817
51 | A43U C46A G63A | 0.689
52 | A43G A69U | 1.04
53 | A43G G48A G50A G51A C62U | ≤ 0.5
54 | A43G U53A U54C | ≤ 0.5
55 | A43U G48A G56C A57U | 0.693
56 | A43G U64A | 0.77
57 | A43G U64C | 0.923
58 | A43G A45G | 0.745
59 | A43G A45C | 0.901
60 | A43G A45U | 1.01
61 | A43U G48C | 0.922
62 | A43G C55G | 0.684
63 | A43U C55A C66U | 0.6
64 | A43G C60U C62U G67A A70C | 0.576
65 | A43C G52C | 0.74
66 | A43U U53A A69C | 0.614
67 | A43G G51A G58A | 0.58
68 | A43G G51C A69U | ≤ 0.5
69 | A43G G48C C66G | ≤ 0.5
70 | A43U C55G | 0.537
71 | A43G U53A | 0.657
72 | A43U G56A G63A | 0.773

Row | Variant | yeast fitness
73 | A43C U53A U54C | 0.583
74 | A43U G50C C60A | ≤ 0.5
75 | A43U C46G A57G U64A A70G | ≤ 0.5
76 | A43U C46U A69U | 0.807
77 | A43U C60A C62U | 0.65
78 | A43G G51A C61U C62G | ≤ 0.5
79 | A43G A65G | 1.08
80 | A43G A65U | 0.899
81 | A43U G56A | 0.96
82 | A43C U47A G58C U64C | ≤ 0.5
83 | A43G G51A | 0.853
84 | A43U A65C G68U | 0.527
85 | A43G G58A C61G | ≤ 0.5
86 | A43G C46U C60G G68U | 0.567
87 | A43U A45C G67C | ≤ 0.5
88 | A43C G44C C55G C62U | 0.661
89 | A43G A57C G58A A65U | ≤ 0.5
90 | A43G G68C | 0.712
91 | A43C C66G | 0.603
92 | A43C C66A | 0.699
93 | A43G U59A | 0.797
94 | A43C C49U C55G C61U | 0.556
95 | A43U C61A A65U | ≤ 0.5
96 | A43C C62A | 0.874

Row | Variant | yeast fitness
97 | A43G G50A G51A C62U | ≤ 0.5
98 | A43U U47G U53G | 0.519
99 | A43U G48A C60A | 0.586
100 | A43U G52A A69U | ≤ 0.5
101 | A43G A45U G67U | 0.682
102 | A43U C60A | 0.59
103 | A43C G58C | 1.03
104 | A43G G56C | 0.766
105 | A43C G48A | 1.06
106 | A43U G50A G68A | ≤ 0.5
107 | A43G A45C C49G | 0.532
108 | A43U A65C | 0.952
109 | A43U A65U | 0.883
110 | A43U C60G U64A | 0.679
111 | A43U C46U | 0.952
112 | A43U A65C A69C | ≤ 0.5
113 | A43G A57C C60G | ≤ 0.5
114 | A43G G48A | 0.933
115 | A43G U64G C66U | 0.544
116 | A43C U54A A57G | ≤ 0.5
117 | A43G G67U | 0.85
118 | A43G G67A | 0.864
119 | A43G G50C U59C | ≤ 0.5
120 | A43G G50A G51A | ≤ 0.5

Row | Variant | yeast fitness
121 | A43G C55A A69U | 0.633
122 | A43U | 0.988
123 | A43G | 0.991
124 | A43G G63A A69U | 0.812
125 | A43G A45U C46U A70U | ≤ 0.5
126 | A43U C66U | 0.829
127 | A43U G50C | 0.812
128 | A43U G50A | 0.796
129 | A43G G50A | 0.864
130 | A43C C49U C55G | 0.519
131 | A43U U47C | 0.899
132 | A43G G44C C66U | 0.57
133 | A43U C61G C62A | 0.581
134 | A43G G52C C55A C61A | ≤ 0.5
135 | A43U G58U | 0.694
136 | A43U A69G | 0.886
137 | A43U A69C | 0.986
138 | A43G G51A C55G C60U | ≤ 0.5
139 | A43U C46U C49U | 0.731
140 | A43U C49U C62U | 0.79
141 | A43G G44A C46A G67A | 0.59
142 | A43U C55U C66U | 0.619
143 | A43U C49G G63A A69C | ≤ 0.5
144 | A43U U47C C55A A65U A70G | ≤ 0.5

Row | Variant | yeast fitness
145 | A43G C55U C61A | ≤ 0.5
146 | A43C U64C | 0.997
147 | A43U C49G | 0.727
148 | A43C G48A A70C | 1.13
149 | A43G G63C G68A | ≤ 0.5
150 | A43U C46A G48C | 0.631
151 | A43U A70G | 0.937
152 | A43U A70C | 0.898
153 | A43C G63C G67A | ≤ 0.5
154 | A43G A45U G48A | 0.658
155 | A43G C60U A65G | 0.535
156 | A43G G44A C46A | 0.976
157 | A43U C62A | 0.702
158 | A43G C49U A69C | 0.6
159 | A43G A45U A69U | 0.771
160 | A43U C62U A70C | 0.637
161 | A43G C49A | 0.574
162 | A43G C49G | 0.732
163 | A43U G63C | 0.589
164 | A43G C61A | 0.616
165 | A43G C66U G68A | 0.585
166 | A43G A45U U47C G63A | ≤ 0.5
167 | A43G C49U A57C A65U | ≤ 0.5
